Activity calls are given as the source filed them. The rule behind the calls is not given here.
Tests used:
[1] = target: Mitogen-activated protein kinase 1 (Homo sapiens, UniProt P28482); experiment: Inhibition of full length recombinant human GST-tagged ERK2 expressed in Escherichia coli using Ser/Thr 03 as substrate after 1 hr by Z'-Lyte assay
Summary of the method: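 Z'-Lyte FRET activity assay run per the supplier's protocol, with ATP near the kinase's Km.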

[2] = target: Dual specificity mitogen-activated protein kinase kinase 1 (Homo sapiens, UniProt Q02750); experiment: Inhibition of full length recombinant human His-tagged MEK1 expressed in baculovirus expression system after 1 hr by TR-FRET based LanthaScreen assay
Sequence of Dual specificity mitogen-activated protein kinase kinase 1 (Q02750 whole entry): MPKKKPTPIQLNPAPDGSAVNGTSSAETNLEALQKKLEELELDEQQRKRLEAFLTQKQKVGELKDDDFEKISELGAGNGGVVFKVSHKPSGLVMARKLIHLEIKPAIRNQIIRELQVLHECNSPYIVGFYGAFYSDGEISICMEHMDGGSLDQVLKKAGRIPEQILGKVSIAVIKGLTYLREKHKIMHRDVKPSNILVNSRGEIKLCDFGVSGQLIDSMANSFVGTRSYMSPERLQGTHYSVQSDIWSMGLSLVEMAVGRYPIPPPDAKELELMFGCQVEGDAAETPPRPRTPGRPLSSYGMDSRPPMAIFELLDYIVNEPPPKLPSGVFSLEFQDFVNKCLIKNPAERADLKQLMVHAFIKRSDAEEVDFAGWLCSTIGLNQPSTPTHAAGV

[3] = Half life in mouse liver microsomes by LC-MS/MS analysis; type: ADME
[4] = target: T1, Mitogen-activated protein kinase kinase kinase 7 (Homo sapiens) (UniProt O43318)
T1 sequence (whole entry): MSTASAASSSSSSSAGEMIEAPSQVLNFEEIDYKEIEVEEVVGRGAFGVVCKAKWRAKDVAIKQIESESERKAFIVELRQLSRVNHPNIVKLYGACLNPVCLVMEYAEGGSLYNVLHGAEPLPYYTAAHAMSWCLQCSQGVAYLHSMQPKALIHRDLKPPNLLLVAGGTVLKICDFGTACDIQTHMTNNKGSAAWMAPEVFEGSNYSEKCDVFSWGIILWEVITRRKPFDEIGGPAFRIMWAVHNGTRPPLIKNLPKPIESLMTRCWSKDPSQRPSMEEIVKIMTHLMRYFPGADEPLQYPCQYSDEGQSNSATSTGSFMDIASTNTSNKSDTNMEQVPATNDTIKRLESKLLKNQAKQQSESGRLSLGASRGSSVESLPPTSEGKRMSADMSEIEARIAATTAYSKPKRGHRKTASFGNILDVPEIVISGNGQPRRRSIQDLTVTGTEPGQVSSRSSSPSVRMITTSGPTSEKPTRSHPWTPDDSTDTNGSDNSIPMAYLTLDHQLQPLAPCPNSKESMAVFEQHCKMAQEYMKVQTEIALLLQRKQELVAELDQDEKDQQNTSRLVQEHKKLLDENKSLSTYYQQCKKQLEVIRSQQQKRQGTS

[5] = target: T2, Mitogen-activated protein kinase kinase kinase 7 (Homo sapiens, UniProt O43318); experiment: Time-dependent inhibition of TAB1 fused TAK1 (unknown origin) using FAM-LRRKtide as substrate by mobility shift assay
T2 sequence (O43318 whole entry): T1 sequence (whole entry)

[6] = target: T2, Mitogen-activated protein kinase kinase kinase 7; experiment: Inhibition of full length recombinant human GST-tagged TAK1 expressed in baculovirus expression system after 1 hr by TR-FRET based LanthaScreen assay
[7] = target: Wee1-like protein kinase 2 (Homo sapiens) (UniProt P0C1S8); experiment: Inhibition of human WEE2 (M204 to K492 residues) expressed in bacterial expression system at 1 uM by KINOMEScan assay
Sequence of Wee1-like protein kinase 2 (Homo sapiens) (P0C1S8 whole entry, looked up, the tested form may be a part): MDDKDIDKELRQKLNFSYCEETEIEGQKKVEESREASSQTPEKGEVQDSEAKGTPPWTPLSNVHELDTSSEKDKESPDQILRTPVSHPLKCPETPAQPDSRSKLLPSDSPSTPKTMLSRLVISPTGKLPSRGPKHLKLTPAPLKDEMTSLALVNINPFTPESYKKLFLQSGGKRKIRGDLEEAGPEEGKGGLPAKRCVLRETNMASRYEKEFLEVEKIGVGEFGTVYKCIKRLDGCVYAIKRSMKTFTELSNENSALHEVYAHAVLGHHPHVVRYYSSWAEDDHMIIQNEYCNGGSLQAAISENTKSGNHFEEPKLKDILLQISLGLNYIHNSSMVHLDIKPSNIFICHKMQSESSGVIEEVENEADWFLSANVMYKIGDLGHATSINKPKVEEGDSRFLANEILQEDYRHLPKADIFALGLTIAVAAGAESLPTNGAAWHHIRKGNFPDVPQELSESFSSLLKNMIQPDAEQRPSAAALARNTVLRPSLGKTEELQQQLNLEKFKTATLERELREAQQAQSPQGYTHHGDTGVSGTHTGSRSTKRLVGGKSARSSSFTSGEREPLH
Summary of the method: (§1)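 KINOMEscan in vitro ATP-site competition binding, screened across a 468-kinase and mutant panel at a single concentration of 1 μM. Read-out is a binding or inhibition score […].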

[8] = target: T3, Mitogen-activated protein kinase kinase kinase 3 (Homo sapiens) (UniProt Q99759); experiment: Inhibition of human MAP3K3 (E320 to Y626 residues) expressed in mammalian expression system at 1 uM by KINOMEScan assay; summary of the method: as §1
T3 sequence (whole entry): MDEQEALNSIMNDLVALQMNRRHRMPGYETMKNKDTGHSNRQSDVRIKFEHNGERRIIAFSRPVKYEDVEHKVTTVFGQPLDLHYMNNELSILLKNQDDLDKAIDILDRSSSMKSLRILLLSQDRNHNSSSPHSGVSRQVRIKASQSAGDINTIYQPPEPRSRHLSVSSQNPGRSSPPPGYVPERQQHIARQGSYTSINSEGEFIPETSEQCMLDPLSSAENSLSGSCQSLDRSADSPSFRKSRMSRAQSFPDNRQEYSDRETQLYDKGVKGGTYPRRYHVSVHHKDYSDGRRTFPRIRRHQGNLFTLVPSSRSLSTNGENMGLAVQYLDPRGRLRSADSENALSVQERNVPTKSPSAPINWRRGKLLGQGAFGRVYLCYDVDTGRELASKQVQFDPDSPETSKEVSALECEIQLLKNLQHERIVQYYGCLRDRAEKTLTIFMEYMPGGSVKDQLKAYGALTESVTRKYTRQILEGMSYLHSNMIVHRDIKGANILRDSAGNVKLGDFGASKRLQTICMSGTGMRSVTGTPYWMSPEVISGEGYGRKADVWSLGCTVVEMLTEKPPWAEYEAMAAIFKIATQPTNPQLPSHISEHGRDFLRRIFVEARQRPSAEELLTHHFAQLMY

[9] = target: T4, Mitogen-activated protein kinase kinase kinase 2 (Homo sapiens) (UniProt Q9Y2U5); experiment: Inhibition of human MAP3K2 (S315 to H619 residues) expressed in mammalian expression system at 1 uM by KINOMEScan assay; summary of the method: as §1
T4 sequence (whole entry): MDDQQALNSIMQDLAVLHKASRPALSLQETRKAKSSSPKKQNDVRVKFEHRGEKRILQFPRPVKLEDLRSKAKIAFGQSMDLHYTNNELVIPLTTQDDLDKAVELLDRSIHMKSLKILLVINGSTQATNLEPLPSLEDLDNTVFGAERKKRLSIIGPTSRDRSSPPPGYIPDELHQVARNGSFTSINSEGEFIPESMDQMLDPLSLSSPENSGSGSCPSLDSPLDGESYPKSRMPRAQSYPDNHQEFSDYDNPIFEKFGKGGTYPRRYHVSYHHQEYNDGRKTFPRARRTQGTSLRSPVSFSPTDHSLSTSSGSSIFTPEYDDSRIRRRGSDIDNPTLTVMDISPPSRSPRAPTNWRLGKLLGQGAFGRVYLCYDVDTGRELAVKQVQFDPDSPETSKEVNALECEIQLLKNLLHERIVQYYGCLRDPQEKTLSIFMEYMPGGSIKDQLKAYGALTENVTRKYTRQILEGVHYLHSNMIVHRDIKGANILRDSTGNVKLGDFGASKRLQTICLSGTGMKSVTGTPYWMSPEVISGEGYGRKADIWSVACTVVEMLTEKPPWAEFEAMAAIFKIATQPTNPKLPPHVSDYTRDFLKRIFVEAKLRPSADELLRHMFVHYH

[10] = target: Protein-tyrosine kinase 2-beta (Homo sapiens) (UniProt Q14289); experiment: Inhibition of full length human PYK2 (M1 to E967 residues) expressed in bacterial expression system at 1 uM by KINOMEScan assay; summary of the method: as §1
Sequence of Protein-tyrosine kinase 2-beta (Homo sapiens) (Q14289 whole entry, looked up, the tested form may be a part): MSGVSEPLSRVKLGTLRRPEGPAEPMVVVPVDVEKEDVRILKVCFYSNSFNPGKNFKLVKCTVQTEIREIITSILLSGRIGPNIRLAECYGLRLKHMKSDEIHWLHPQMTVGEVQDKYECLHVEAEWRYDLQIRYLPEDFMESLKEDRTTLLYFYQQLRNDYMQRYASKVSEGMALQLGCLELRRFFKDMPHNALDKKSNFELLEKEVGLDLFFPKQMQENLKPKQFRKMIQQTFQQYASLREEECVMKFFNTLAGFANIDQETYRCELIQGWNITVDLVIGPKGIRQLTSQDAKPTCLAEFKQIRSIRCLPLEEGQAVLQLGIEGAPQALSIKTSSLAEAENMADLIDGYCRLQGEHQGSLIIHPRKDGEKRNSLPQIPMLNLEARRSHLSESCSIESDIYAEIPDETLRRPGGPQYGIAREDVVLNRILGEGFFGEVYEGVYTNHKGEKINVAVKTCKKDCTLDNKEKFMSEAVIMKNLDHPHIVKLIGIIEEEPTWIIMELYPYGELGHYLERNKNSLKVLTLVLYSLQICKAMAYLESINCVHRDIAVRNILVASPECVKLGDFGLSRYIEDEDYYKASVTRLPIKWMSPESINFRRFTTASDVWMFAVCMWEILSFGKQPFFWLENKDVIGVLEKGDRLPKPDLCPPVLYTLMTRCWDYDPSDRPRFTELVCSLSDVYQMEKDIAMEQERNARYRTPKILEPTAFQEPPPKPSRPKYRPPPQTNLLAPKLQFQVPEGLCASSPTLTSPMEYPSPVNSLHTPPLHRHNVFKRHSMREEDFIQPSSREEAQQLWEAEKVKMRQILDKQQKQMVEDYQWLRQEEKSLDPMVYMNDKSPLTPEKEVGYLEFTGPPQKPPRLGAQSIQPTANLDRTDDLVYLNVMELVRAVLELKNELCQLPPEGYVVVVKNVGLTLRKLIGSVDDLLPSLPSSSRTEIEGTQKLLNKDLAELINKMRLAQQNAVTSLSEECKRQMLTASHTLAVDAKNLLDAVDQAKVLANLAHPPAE

[11] = target: Wee1-like protein kinase (Homo sapiens) (UniProt P30291); experiment: Inhibition of human WEE1 (M291 to K575 residues) expressed in bacterial expression system at 1 uM by KINOMEScan assay; summary of the method: as §1
Sequence of Wee1-like protein kinase (Homo sapiens) (P30291 whole entry, looked up, the tested form may be a part): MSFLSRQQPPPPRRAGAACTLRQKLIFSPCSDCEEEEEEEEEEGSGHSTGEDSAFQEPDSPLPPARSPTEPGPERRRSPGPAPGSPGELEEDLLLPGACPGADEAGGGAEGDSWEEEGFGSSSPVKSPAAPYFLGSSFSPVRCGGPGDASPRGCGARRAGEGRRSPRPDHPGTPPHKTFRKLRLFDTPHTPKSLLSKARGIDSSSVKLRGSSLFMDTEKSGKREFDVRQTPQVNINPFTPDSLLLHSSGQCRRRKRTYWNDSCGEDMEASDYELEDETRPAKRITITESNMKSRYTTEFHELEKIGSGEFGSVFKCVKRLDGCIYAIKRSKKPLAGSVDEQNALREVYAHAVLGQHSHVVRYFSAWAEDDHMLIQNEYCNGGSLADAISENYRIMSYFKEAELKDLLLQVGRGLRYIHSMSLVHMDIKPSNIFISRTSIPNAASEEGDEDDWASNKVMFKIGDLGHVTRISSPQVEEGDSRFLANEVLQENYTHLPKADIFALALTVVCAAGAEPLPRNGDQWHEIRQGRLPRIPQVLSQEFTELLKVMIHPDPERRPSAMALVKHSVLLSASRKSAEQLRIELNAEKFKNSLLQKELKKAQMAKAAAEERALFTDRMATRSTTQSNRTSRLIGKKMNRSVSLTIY

[12] = target: T1, Mitogen-activated protein kinase kinase kinase 7 (Homo sapiens); conditions: 10 uM
[13] = target: T1, Mitogen-activated protein kinase kinase kinase 7 (Homo sapiens); experiment: Binding affinity to full length recombinant human GST-tagged TAK1 expressed in baculovirus expression system assessed as labeling of Cys-174 residue after 1 hr by mass spectrometric analysis

Sequence of Mitogen-activated protein kinase 1 (P28482 whole entry): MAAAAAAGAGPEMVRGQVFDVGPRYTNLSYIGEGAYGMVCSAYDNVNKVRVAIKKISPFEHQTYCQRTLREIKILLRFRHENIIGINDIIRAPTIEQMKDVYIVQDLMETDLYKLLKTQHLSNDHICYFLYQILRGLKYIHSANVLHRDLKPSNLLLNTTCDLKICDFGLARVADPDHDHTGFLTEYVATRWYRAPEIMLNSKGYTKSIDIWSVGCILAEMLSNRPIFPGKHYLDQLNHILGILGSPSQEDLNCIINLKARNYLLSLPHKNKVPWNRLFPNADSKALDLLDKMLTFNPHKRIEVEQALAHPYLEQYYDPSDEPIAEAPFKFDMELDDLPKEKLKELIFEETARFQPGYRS

| Compound | IC50 [1] | IC50 [2] | t1/2 [3] | also measured |
| --- | --- | --- | --- | --- |
| C=CC(=O)Nc1ccccc1-n1ccc2cnc(Nc3ccc(N4CCN(C)CC4)cc3)nc21 | > 10000 nM | 6810 nM | 10.5 min |  |
| C=CC(=O)Nc1ccccc1Sc1nc(Nc2ccc(N3CCN(C)CC3)cc2)ncc1Cl |  | 2480 nM |  |  |
| C=CC(=O)Oc1ccccc1Nc1nc(Nc2ccc(N3CCOCC3)cc2)ncc1Cl | 361 nM | 8.9 nM | 3.8 min |  |
| C=CC(=O)Nc1ccccc1Oc1nc(Nc2ccc(N3CCN(C)CC3)cc2)ncc1OC | 1670 nM | 1300 nM | 15.3 min |  |
| C=CC(=O)Nc1ccccc1Nc1nc(Nc2ccc(N3CCN(C)CC3)cc2)ncc1Cl | 1090 nM | 142 nM | 10.8 min | Kinact [4]: 1.1 ×10⁻³ /s; IC50 [5]: 125 nM; Ki [5]: 160 nM |
| C=CC(=O)Nc1ccccc1Oc1ccnc(Nc2ccc(N3CCN(C)CC3)cc2)n1 |  | 4470 nM |  |  |
| C=CC(=O)Oc1ccccc1Nc1nc(Nc2ccc(N3CCN(C)CC3)cc2OC)ncc1Cl |  |  |  | IC50 [6]: 342 nM |
| C=CC(=O)Oc1ccccc1Nc1nc(Nc2ccc(N3CCN(C)CC3)cc2)ncc1Cl | 277 nM | 16 nM | 5.7 min |  |
| C=CC(=O)Nc1ccccc1Oc1nc(Nc2ccc(N3CCN(C)CC3)cc2)ncc1C | 9230 nM | 1630 nM | 8.8 min |  |
| C=CC(=O)Nc1ccccc1Oc1nc(Nc2cnn(C)c2)ncc1Cl | 3140 nM | 9.8 nM | 8.1 min |  |
| C=CC(=O)Nc1ccccc1Oc1nc(Nc2ccc(N3CCN(C)CC3)cc2)ncc1C1CC1 | 5600 nM | 763 nM | 12.8 min |  |
| C=CC(=O)Nc1ccccc1Oc1nc(Nc2ccc(N3CCN(C)CC3)cc2)nc(N)c1Cl |  | > 10000 nM |  |  |
| C=CC(=O)Oc1ccccc1Nc1nc(Nc2cccc(N3CCN(C(C)=O)CC3)c2)ncc1Cl | 225 nM | 9.5 nM | < 1 min |  |
| C=CC(=O)Nc1ccc(Oc2nc(Nc3ccc(N4CCN(C)CC4)cc3)nc3[nH]ccc23)cc1 |  |  |  | IC50 [6]: 34 nM |
| C=CC(=O)Nc1ccccc1Oc1nc(Nc2cnn(C(F)F)c2)ncc1Cl | 242 nM | 26 nM | 4.2 min |  |
| C=CC(=O)Nc1cc(NC(C)=O)ccc1Oc1nc(Nc2ccc(N3CCN(C)CC3)cc2)ncc1Cl |  | 4810 nM |  | IC50 [6]: 1640 nM |
| C=CC(=O)Nc1ccccc1Oc1nc(Nc2cnn(C3CCOCC3)c2)ncc1Cl | 4620 nM | 8.2 nM | 4 min |  |
| CCC(=O)Nc1ccccc1Oc1nc(Nc2ccc(N3CCN(C)CC3)cc2)ncc1Cl |  | > 10000 nM |  | IC50 [6]: > 10000 nM |
| CCC(=O)Nc1ccccc1Nc1nc(Nc2ccc(N3CCN(C)CC3)cc2)ncc1Cl |  |  |  | inhibition [7]: Active; inhibition [8]: Active; inhibition [9]: Active; inhibition [10]: Active; inhibition [11]: Active |
| COc1cc(O)c2c(c1)/C=C/C[C@H](O)[C@H](O)C(=O)/C=C\C[C@H](C)OC2=O | 738 nM | 2.9 nM |  | inhibition [12]: Active |
| C=CC(=O)Oc1ccccc1Nc1nc(Nc2cccc(N3CCOCC3)c2)ncc1Cl | 736 nM | 11 nM | 23 min |  |
| C=CC(=O)Nc1ccccc1Oc1nc(Nc2ccc(N3CCN(C)CC3)cc2)ncc1Cl | 7000 nM | 78 nM | 6.1 min | Activity [13]: Active; IC50 [5]: 360 nM |
| C=CC(=O)Nc1ccccc1Oc1nc(Nc2cnn(CCOC)c2)ncc1Cl | 90.3 nM | 8.5 nM | 6.9 min | IC50 [5]: 7.6 nM |
| CN1CCN(c2ccc(Nc3ncc(Cl)c(Oc4ccccc4NC(=O)CCl)n3)cc2)CC1 | > 10000 nM | 2500 nM | 3 min | IC50 [6]: 25 nM |
